Assay results from ChEMBL document CHEMBL1140069, “In vitro antifungal activity of polyfunctionalized 2-(hetero)arylquinolines prepared through imino Diels-Alder reactions” (2008).
Values after ≈ are worked out from the molar mass of the structure shown.

Assays:
Assay type in all cases: functional
Candida albicans [1] = assay: Antimicrobial activity against Candida albicans C128 isolate at 25 ug/ml after 24 hrs
Method in brief: (§1)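 Growth-inhibition microplate test. Strains are grown on Sabouraud-chloramphenicol agar for 48 h at 30 °C, and inoculum is added to RPMI-1640 containing compound at a final 100–6.25, with DMSO ≤2%. Each strain has a growth control (same DMSO, no compound) and a sterility control.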

Saccharomyces cerevisiae = assay: Antifungal activity against Saccharomyces cerevisiae ATCC 9763 after 48 hrs by broth microdilution technique; conditions: ATCC 9763, 48 h
Method in brief: (§2)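 CLSI broth microdilution: M-27 A2 for yeasts and M-38 A for filamentous fungi. Medium is RPMI-1640 buffered to pH 7.0 with MOPS. Compound is diluted twofold from 250 to 0.98, final DMSO ≤2%. Inoculum is 1–5 × 10³ CFU/mL. Plates are incubated at 35 °C in a moist, dark chamber and read visually at 48 h. MIC100 is the lowest concentration giving total growth inhibition versus drug-free control.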

Candida albicans [2] = assay: Antimicrobial activity against Candida albicans C128 isolate at 50 ug/ml after 24 hrs; method in brief: as §1
Candida tropicalis [3] = assay: Antimicrobial activity against Candida tropicalis C131 isolate at 25 ug/ml after 24 hrs
Method in brief: (§3)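 Percent growth inhibition in 96-well microplates. Compound stocks in DMSO (≤2%) were diluted in RPMI-1640 to final 100–6.25 µg/mL, and 100 µL inoculum was added (final 200 µL). Controls were a growth well (inoculum with matching DMSO, no compound) and a sterility well (no inoculum). Inhibition was calculated against growth and sterility wells.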

Cryptococcus neoformans [4] = assay: Antimicrobial activity against Cryptococcus neoformans ATCC 32264 at 6.25 ug/ml after 48 hrs; conditions: ATCC 32264, 48 h; method in brief: as §3
Candida albicans [5] = assay: Antimicrobial activity against Candida albicans C129 isolate at 50 ug/ml after 24 hrs; method in brief: as §1
Pichia kudriavzevii [6] = assay: Antimicrobial activity against Candida krusei C117 isolate at 6.25 ug/ml after 24 hrs; method in brief: as §3
Aspergillus fumigatus = assay: Antifungal activity against Aspergillus fumigatus ATTC 26934 after 48 hrs by broth microdilution technique; method in brief: as §2
Candida albicans [7] = assay: Antimicrobial activity against Candida albicans C126 isolate at 25 ug/ml after 24 hrs; method in brief: as §1
Cryptococcus neoformans [8] = assay: Antimicrobial activity against Cryptococcus neoformans IM 972751 isolate at 12.5 ug/ml after 48 hrs
Method in brief: (§4)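 Clinical Cryptococcus isolates kept on Sabouraud-dextrose agar slopes; inoculum 1–5 × 10³ CFU/mL. Quinoline DMSO stocks were diluted in RPMI-1640 to final 100–6.25 µg/mL, with DMSO ≤2%. An equal volume of inoculum was added (200 µL per well). Run in triplicate.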

Cryptococcus neoformans [9] = assay: Antimicrobial activity against Cryptococcus neoformans IM 031706 isolate at 6.25 ug/ml after 48 hrs; method in brief: as §3
Cryptococcus neoformans [10] = assay: Antimicrobial activity against Cryptococcus neoformans IM 031706 isolate at 50 ug/ml after 48 hrs; method in brief: as §3
Cryptococcus neoformans [11] = assay: Antimicrobial activity against Cryptococcus neoformans IM 052470 isolate at 50 ug/ml after 48 hrs; method in brief: as §3
Cryptococcus neoformans [12] = assay: Antimicrobial activity against Cryptococcus neoformans IM 972724 isolate at 25 ug/ml after 48 hrs; method in brief: as §4
Cryptococcus neoformans [13] = assay: Antimicrobial activity against Cryptococcus neoformans IM 031631 isolate at 12.5 ug/ml after 48 hrs; method in brief: as §3
Cryptococcus neoformans [14] = assay: Antimicrobial activity against Cryptococcus neoformans ATCC 32264 at 25 ug/ml after 48 hrs; conditions: ATCC 32264, 48 h; method in brief: as §3
Candida albicans [15] = assay: Antimicrobial activity against Candida albicans ATCC 10231 at 50 ug/ml after 24 hrs; conditions: ATCC 10231, 24 h; method in brief: as §1
Candida albicans [16] = assay: Antimicrobial activity against Candida albicans C127 isolate at 50 ug/ml after 24 hrs; conditions: C127, 24 h; method in brief: as §1
Pichia kudriavzevii [17] = assay: Antimicrobial activity against Candida krusei C117 isolate at 50 ug/ml after 24 hrs; method in brief: as §3
Candida albicans [18] = assay: Antimicrobial activity against Candida albicans C129 isolate at 12.5 ug/ml after 24 hrs; method in brief: as §1
Candida albicans [19] = assay: Antimicrobial activity against Candida albicans C127 isolate at 6.25 ug/ml after 24 hrs; conditions: C127, 24 h; method in brief: as §1
[20] = system: Trichophyton mentagrophytes; assay: Antifungal activity against Trichophyton mentagrophytes ATCC 9972 after 48 hrs by broth microdilution technique; conditions: ATCC 9972, 48 h; method in brief: as §2
Nakaseomyces glabratus = assay: Antimicrobial activity against Candida glabrata C115 isolate at 25 ug/ml after 24 hrs; method in brief: as §3
Candida albicans [21] = assay: Antimicrobial activity against Candida albicans C128 isolate at 6.25 ug/ml after 24 hrs; method in brief: as §1
Cryptococcus neoformans [22] = assay: Antimicrobial activity against Cryptococcus neoformans IM 983036 isolate at 100 ug/ml after 48 hrs; method in brief: as §4
Cryptococcus neoformans [23] = assay: Antimicrobial activity against Cryptococcus neoformans IM 983036 isolate at 50 ug/ml after 48 hrs; method in brief: as §4
Cryptococcus neoformans [24] = assay: Antimicrobial activity against Cryptococcus neoformans IM 972751 isolate at 50 ug/ml after 48 hrs; method in brief: as §4
Candida tropicalis [25] = assay: Antimicrobial activity against Candida tropicalis C131 isolate at 100 ug/ml after 24 hrs; method in brief: as §3
Cryptococcus neoformans [26] = assay: Antimicrobial activity against Cryptococcus neoformans IM 983040 isolate at 12.5 ug/ml after 48 hrs; method in brief: as §4
Candida albicans [27] = assay: Antimicrobial activity against Candida albicans C126 isolate at 50 ug/ml after 24 hrs; method in brief: as §1
Cryptococcus neoformans [28] = assay: Antimicrobial activity against Cryptococcus neoformans IM 00319 isolate at 12.5 ug/ml after 48 hrs; method in brief: as §3
Cryptococcus neoformans [29] = assay: Antimicrobial activity against Cryptococcus neoformans IM 972724 isolate at 12.5 ug/ml after 48 hrs; method in brief: as §4
Candida parapsilosis = assay: Antimicrobial activity against Candida parapsilosis C124 isolate at 12.5 ug/ml after 24 hrs; conditions: Lodderomyces parapsilosis; method in brief: as §3
Candida albicans [30] = assay: Antimicrobial activity against Candida albicans C130 isolate at 6.25 ug/ml after 24 hrs; method in brief: as §1
Cryptococcus neoformans [31] = assay: Antimicrobial activity against Cryptococcus neoformans IM 042074 isolate at 25 ug/ml after 48 hrs; method in brief: as §3
Cryptococcus neoformans [32] = assay: Antimicrobial activity against Cryptococcus neoformans IM 052470 isolate at 12.5 ug/ml after 48 hrs; method in brief: as §3
Candida albicans [33] = assay: Antimicrobial activity against Candida albicans C127 isolate at 25 ug/ml after 24 hrs; conditions: C127, 24 h; method in brief: as §1
Candida albicans [34] = assay: Antimicrobial activity against Candida albicans C130 isolate at 12.5 ug/ml after 24 hrs; method in brief: as §1
Cryptococcus neoformans [35] = assay: Antimicrobial activity against Cryptococcus neoformans IM 983040 isolate at 100 ug/ml after 48 hrs; method in brief: as §4
Cryptococcus neoformans [36] = assay: Antimicrobial activity against Cryptococcus neoformans IM 031631 isolate at 100 ug/ml after 48 hrs; method in brief: as §3
Cryptococcus neoformans [37] = assay: Antimicrobial activity against Cryptococcus neoformans IM 00319 isolate at 6.25 ug/ml after 48 hrs; method in brief: as §3
Trichophyton rubrum = assay: Antifungal activity against Trichophyton rubrum C110 after 48 hrs by broth microdilution technique; conditions: read-out: MIC; method in brief: as §2
Cryptococcus neoformans [38] = assay: Antimicrobial activity against Cryptococcus neoformans ATCC 32264 at 100 ug/ml after 48 hrs; conditions: ATCC 32264, 48 h; method in brief: as §3
Candida albicans [39] = assay: Antimicrobial activity against Candida albicans ATCC 10231 at 25 ug/ml after 24 hrs; conditions: ATCC 10231, 24 h; method in brief: as §1

For c1ccc2nc(-c3ccncc3)ccc2c1, the inhibition at 25 µg/mL (Candida albicans [1]) was 0%, the MIC (Saccharomyces cerevisiae) was 50 µg/mL (≈ 242 µM) and the inhibition at 50 µg/mL (Candida albicans [2]) was 15%. It also gave an inhibition at 25 µg/mL (Candida tropicalis [3]) of 60%, an inhibition at 6.25 µg/mL (Cryptococcus neoformans [4]) of 83% and an inhibition at 50 µg/mL (Candida albicans [5]) of 82%. For the same molecule, the inhibition at 6.25 µg/mL (Pichia kudriavzevii [6]) was 0%, the MIC (Aspergillus fumigatus) was 50 µg/mL (≈ 242 µM) and the inhibition at 25 µg/mL (Candida albicans [7]) was 0%. It also gave an inhibition at 12.5 µg/mL (Cryptococcus neoformans [8]) of 0%, an inhibition at 6.25 µg/mL (Cryptococcus neoformans [9]) of 21% and an inhibition at 50 µg/mL (Cryptococcus neoformans [10]) of 69%. The inhibition at 50 µg/mL (Cryptococcus neoformans [11]) was 75%, the inhibition at 25 µg/mL (Cryptococcus neoformans [12]) was 8% and the inhibition at 12.5 µg/mL (Cryptococcus neoformans [13]) was 36%. It also gave an inhibition at 25 µg/mL (Cryptococcus neoformans [14]) of 100%, an inhibition at 50 µg/mL (Candida albicans [15]) of 73% and an inhibition at 50 µg/mL (Candida albicans [16]) of 65%. The inhibition at 50 µg/mL (Pichia kudriavzevii [17]) was 3%, the inhibition at 12.5 µg/mL (Candida albicans [18]) was 3% and the inhibition at 6.25 µg/mL (Candida albicans [19]) was 0%. For the same molecule, the MIC [20] was 50 µg/mL (≈ 242 µM), the inhibition at 25 µg/mL (Nakaseomyces glabratus) was 4% and the inhibition at 6.25 µg/mL (Candida albicans [21]) was 0%. For the same molecule, the inhibition at 100 µg/mL (Cryptococcus neoformans [22]) was 79%, the inhibition at 50 µg/mL (Cryptococcus neoformans [23]) was 69% and the inhibition at 50 µg/mL (Cryptococcus neoformans [24]) was 20%. It also gave an inhibition at 100 µg/mL (Candida tropicalis [25]) of 100%, an inhibition at 12.5 µg/mL (Cryptococcus neoformans [26]) of 0% and an inhibition at 50 µg/mL (Candida albicans [27]) of 32%. The inhibition at 12.5 µg/mL (Cryptococcus neoformans [28]) was 32%, the inhibition at 12.5 µg/mL (Cryptococcus neoformans [29]) was 0% and the inhibition at 12.5 µg/mL (Candida parapsilosis) was 0%. For the same molecule, the inhibition at 6.25 µg/mL (Candida albicans [30]) was 0%, the inhibition at 25 µg/mL (Cryptococcus neoformans [31]) was 87% and the inhibition at 12.5 µg/mL (Cryptococcus neoformans [32]) was 24%. It also gave an inhibition at 25 µg/mL (Candida albicans [33]) of 0%, an inhibition at 12.5 µg/mL (Candida albicans [34]) of 2% and an inhibition at 100 µg/mL (Cryptococcus neoformans [35]) of 45%. For the same molecule, the inhibition at 100 µg/mL (Cryptococcus neoformans [36]) was 100%, the inhibition at 6.25 µg/mL (Cryptococcus neoformans [37]) was 12% and the MIC (Trichophyton rubrum) was 50 µg/mL (≈ 242 µM). It also gave an inhibition at 100 µg/mL (Cryptococcus neoformans [38]) of 100% and an inhibition at 25 µg/mL (Candida albicans [39]) of 63%.

For c1ccc(-c2ccc3ccccc3n2)cc1 [2-PHENYLQUINOLINE], the MIC (Saccharomyces cerevisiae) was 125 µg/mL (≈ 609 µM), the inhibition at 6.25 µg/mL (Cryptococcus neoformans [4]) was 0% and the MIC (Aspergillus fumigatus) was > 250 µg/mL. For the same molecule, the inhibition at 12.5 µg/mL (Cryptococcus neoformans [8]) was 0%, the inhibition at 6.25 µg/mL (Cryptococcus neoformans [9]) was 0% and the inhibition at 50 µg/mL (Cryptococcus neoformans [10]) was 46%. The inhibition at 50 µg/mL (Cryptococcus neoformans [11]) was 76%, the inhibition at 25 µg/mL (Cryptococcus neoformans [12]) was 35% and the inhibition at 12.5 µg/mL (Cryptococcus neoformans [13]) was 5%. The inhibition at 25 µg/mL (Cryptococcus neoformans [14]) was 77%, the inhibition at 50 µg/mL (Candida albicans [15]) was 0% and the MIC [20] was 25 µg/mL (≈ 122 µM). The inhibition at 100 µg/mL (Cryptococcus neoformans [22]) was 32%, the inhibition at 50 µg/mL (Cryptococcus neoformans [23]) was 12% and the inhibition at 50 µg/mL (Cryptococcus neoformans [24]) was 54%. The inhibition at 12.5 µg/mL (Cryptococcus neoformans [26]) was 4%, the inhibition at 12.5 µg/mL (Cryptococcus neoformans [28]) was 0% and the inhibition at 12.5 µg/mL (Cryptococcus neoformans [29]) was 13%. For the same molecule, the inhibition at 25 µg/mL (Cryptococcus neoformans [31]) was 33%, the inhibition at 12.5 µg/mL (Cryptococcus neoformans [32]) was 21% and the inhibition at 100 µg/mL (Cryptococcus neoformans [35]) was 50%. For the same molecule, the inhibition at 100 µg/mL (Cryptococcus neoformans [36]) was 74%, the inhibition at 6.25 µg/mL (Cryptococcus neoformans [37]) was 0% and the MIC (Trichophyton rubrum) was 25 µg/mL (≈ 122 µM). The inhibition at 100 µg/mL (Cryptococcus neoformans [38]) was 100% and the inhibition at 25 µg/mL (Candida albicans [39]) was 0%.
